In ChEMBL document CHEMBL5712070, “Discovery of a chemical probe for the L3MBTL3 methyllysine reader domain” (Nat Chem Biol, 2013):
Activity calls are given as the source filed them. The rule behind the calls is not given here.

Tests used:
[1] = biological target: T1, Lethal(3)malignant brain tumor-like protein 3 (Homo sapiens, UniProt Q96JM7); assay: Binding affinity to L3MBTL3 (unknown origin) by ITC assay
T1 sequence (Q96JM7 whole entry): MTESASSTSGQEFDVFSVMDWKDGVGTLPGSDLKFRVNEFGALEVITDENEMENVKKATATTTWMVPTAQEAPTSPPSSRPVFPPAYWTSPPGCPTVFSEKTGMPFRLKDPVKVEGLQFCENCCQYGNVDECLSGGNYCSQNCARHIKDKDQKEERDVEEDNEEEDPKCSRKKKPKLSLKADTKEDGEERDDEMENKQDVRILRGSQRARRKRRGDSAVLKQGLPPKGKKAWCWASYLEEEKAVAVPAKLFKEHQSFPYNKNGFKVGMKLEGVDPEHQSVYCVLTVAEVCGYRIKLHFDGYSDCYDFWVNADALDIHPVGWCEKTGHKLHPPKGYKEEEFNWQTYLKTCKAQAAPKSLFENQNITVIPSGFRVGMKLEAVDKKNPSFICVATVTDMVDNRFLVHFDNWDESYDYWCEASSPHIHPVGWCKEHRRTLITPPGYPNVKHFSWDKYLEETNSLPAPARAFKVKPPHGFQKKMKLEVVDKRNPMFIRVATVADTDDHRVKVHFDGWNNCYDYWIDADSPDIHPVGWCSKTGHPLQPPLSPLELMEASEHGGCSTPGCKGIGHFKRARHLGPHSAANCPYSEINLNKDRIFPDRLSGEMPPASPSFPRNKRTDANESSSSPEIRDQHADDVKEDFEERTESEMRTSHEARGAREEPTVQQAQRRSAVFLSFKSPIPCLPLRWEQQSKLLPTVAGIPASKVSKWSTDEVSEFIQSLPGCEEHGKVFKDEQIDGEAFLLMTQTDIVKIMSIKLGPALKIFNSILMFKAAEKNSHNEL

[2] = biological target: T1, Lethal(3)malignant brain tumor-like protein 3; assay: Inhibition of L3MBTL3 (unknown origin) using H4K20me2 peptide by Alpha-Screen methylated histone peptide competition assay
[3] = Cytotoxicity in HEK293T/17 cells assessed as effect on cell viability up to 100 uM incubated for 24 hrs by CellTiter-Glo luminescent cell viability assay; assay type: toxicity, cell-based; conditions: human, hek293t/17, 24 h
[4] = biological target: T2, Lethal(3)malignant brain tumor-like protein 3 (Homo sapiens) (UniProt Q96JM7); assay: Inhibition of GFP-3MBT tagged L3MBTL3 (unknown origin) expressed in HEK293 cells assessed as reduction in recovery of fluorescence intensity up to 0.1 mM measured up to 60 secs by FRAP assay; assay type: cell-based; conditions: time <= 60.0 sec
T2 sequence (whole entry): T1 sequence (Q96JM7 whole entry)
In short: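 FRAP: HEK293 cells transfected with GFP-3MBT; inhibitor treatment 3–6 h; 488 nm laser bleaching then image acquisition every 2 s on laser scanning confocal microscope. Recovery fitted exponentially from 8–10 nuclei per condition; water as control; experiment repeated 3 independent times.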

[5] = biological target: T2, Lethal(3)malignant brain tumor-like protein 3 (Homo sapiens); assay: Inhibition of GFP-3MBT tagged L3MBTL3 (unknown origin) expressed in HEK293 cells assessed as disruption of foci formation at 100 uM by immunofluorescence assay; assay type: cell-based
In short: (§1)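 HEK293 cells seeded on coverslips, transfected 16–24 h after seeding with GFP-3MBT or GFP-FLMBT for 48 h; compounds at indicated concentrations for at least 24 h; Hoechst 33342 stain before spinning-disk confocal imaging; foci quantified by % GFP intensity function.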

[6] = biological target: T2, Lethal(3)malignant brain tumor-like protein 3 (Homo sapiens); assay: Binding affinity to GFP-3MBT tagged L3MBTL3 (unknown origin) assessed as protein half life at 1 uM
[7] = biological target: T1, Lethal(3)malignant brain tumor-like protein 3; assay: Binding affinity to GFP-3MBT tagged L3MBTL3 (unknown origin) assessed as diffusion coefficient at 1 uM (reference value: 0.1272 um2/s)
[8] = biological target: T1, Lethal(3)malignant brain tumor-like protein 3; assay: Binding affinity to GFP-tagged full length L3MBTL3 (unknown origin) assessed as diffusion coefficient at 1 uM (reference value: 0.037549815 um2/s)
[9] = biological target: T2, Lethal(3)malignant brain tumor-like protein 3 (Homo sapiens); assay: Binding affinity to GFP-tagged full length L3MBTL3 (unknown origin) expressed in HEK293 cells assessed as co-localization with full length L3MBTL3; assay type: cell-based
[10] = biological target: T2, Lethal(3)malignant brain tumor-like protein 3 (Homo sapiens); assay: Binding affinity to GFP-tagged full length L3MBTL3 (unknown origin) expressed in HEK293 cells assessed as increase in protein mobility; assay type: cell-based
[11] = biological target: T2, Lethal(3)malignant brain tumor-like protein 3 (Homo sapiens); assay: Inhibition of GFP-tagged full length L3MBTL3 (unknown origin) expressed in HEK293 cells assessed as disruption of foci formation by immunofluorescence assay; assay type: cell-based; in short: as §1
[12] = biological target: T2, Lethal(3)malignant brain tumor-like protein 3 (Homo sapiens); assay: Binding affinity to flag-tagged full length L3MBTL3 (unknown origin) expressed in HEK293 cell lysates at 5 nmol by; assay type: subcellular

Structure (SMILES)	Kd [1] [nM]	IC50 [2] [µM]	Activity [3]	inhibition [4]	inhibition [5]	T1/2 [6] [s]	Diffusion coefficient [7] [um2/s]	Diffusion coefficient [8] [um2/s]	Activity [9]	Activity [10]	inhibition [11]	Activity [12]
O=C(c1ccc(C(=O)N2CCC(N3CCCCC3)CC2)cc1)N1CCC(N2CCCCC2)CC1	> 150000	> 10	Non-Toxic	inactive	inactive	8.2	0.124	0.036	–	–	–	–
CCN1C(=O)\C(=C/C=C/C=C2/N(CCC(=O)OCOC(C)=O)c3ccc(C(=O)OCOC(C)=O)cc3C2(C)C)C(=O)N(CCC(=O)NCCCCCCNC(=O)c2ccc(Nc3cc(C(=O)N4CCC(N5CCCC5)CC4)ccc3C(=O)N3CCC(N4CCCC4)CC3)cc2)C1=O	–	–	–	–	–	–	–	–	Active	Active	inactive	–
O=C(CCCC[C@@H]1SC[C@@H]2NC(=O)N[C@@H]21)NCCOCCOCCOCCOCCOCCOCCOCCOCCOCCOCCOCCNC(=O)c1ccc(Nc2cc(C(=O)N3CCC(N4CCCC4)CC3)ccc2C(=O)N2CCC(N3CCCC3)CC2)cc1	350	–	–	–	–	–	–	–	–	–	–	Active
